Laboratory results published in PubChem BioAssay.

Assay: LAP4-GFP expression modulators in yeast, confirmation, cell-based, cherry picks, flow cytometry, mother/daughter gates (AID 2271);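 note: ratio of sample to DMSO plate mean so 100% equals DMSO level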
Settings: S. cerevisiae LAP4-GFP strain, 3 h, measured here: daughter cell gate response, at 10 µM, stronger effect = higher value, 100 means same as DMSO control
In short: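 System: GFP-fusion yeast strain; Incubation: compound exposure 3 h at 30 °C, end-over-end rotation; Measured by: GFP by flow cytometry; Read-out: median GFP fluorescence as percent of plate-mean DMSO wells; Medium: synthetic complete (SC) yeast growth medium; Compound: single test-compound dose, 10 µM final; Benchmarks: DMSO-only negative wells, rapamycin 400 ng/mL positive wells.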

| Structure (SMILES) | GFP response relative to DMSO [%] |
| --- | --- |
| CCOC(=O)c1ccc(NC(=O)CCc2nc(-c3ccc(C)cc3)no2)cc1 | 99.1 |
| Cc1cccc(N2C(=O)C(Cl)=C(Nc3c(C)n(C)n(-c4ccccc4)c3=O)C2=O)c1C | 104 |
| Cc1noc2ncnc(Sc3ccc(Cl)cc3)c12 | 130 |
| CCN(CC)c1ccc(/C=C/c2cccc[n+]2C)c(OC)c1 | 113 |
| CC1=NOC(=O)/C1=C\c1ccc(-c2cc(Cl)ccc2Cl)o1 | 176 |
| CCCN(c1ccccc1F)S(=O)(=O)c1cc(-c2cc(C)no2)ccc1OC | 96 |
| COc1ccccc1-c1noc(CCC(=O)Nc2cccc(C)c2)n1 | 96.5 |
| O=C(c1ccc([N+](=O)[O-])o1)N1CCN(c2nc3ccc(F)cc3s2)CC1 | 109 |
| COc1ccc(Br)cc1/C=C/C(=O)c1ccc(NC(C)=O)cc1 | 89.8 |
| CCOc1ccc(/C=C/C(=O)c2c(O)cc(C)oc2=O)cc1 | 113 |
| CN1CCN(C(c2ccc(C(F)(F)F)cc2)c2ccc3cccnc3c2O)CC1 (stereo not given) | 190 |
| O=C(NNC(=S)NC(=O)C12CC3CC(CC(C3)C1)C2)c1ccncc1 | 125 |
| Cc1ccccc1NC(=O)c1ccccc1 | 97.6 |
| Cc1cc(C(=O)Nc2nc(-c3ccccn3)cs2)ccc1[N+](=O)[O-] | 149 |
| N/C(=N\OC(=O)c1cccc(Br)c1)c1ccccc1 | 123 |
| O=C(Nc1nccs1)C(c1ccccc1)N1CCCCC1 (stereo not given) | 94.2 |
| C=CCNC(=S)N/N=C(\C)c1cccc(OC)c1 | 99.3 |
| O=[N+]([O-])c1cc(CN2CCN(c3cccc(C(F)(F)F)c3)CC2)c2cccnc2c1O | 229 |
| COc1ccccc1/C=C/C=N/NC(=O)c1cccs1 | 95.6 |
| O=C(Oc1ccnc2cc(Cl)ccc12)N1CCCCCC1 | 111 |

| Structure (SMILES) | GFP response relative to DMSO [%] |
| --- | --- |
| O=C(c1ccc([N+](=O)[O-])o1)N1CCN(c2nc3c(F)cc(F)cc3s2)CC1 | 169 |
| Cc1nn(Cc2ccccc2Cl)c(C)c1C(=O)NCc1ccco1 | 101 |
| N#C/C(=C\c1ccccn1)c1nc2ccccc2s1 | 464 |
| Cc1ccc(NC(=O)c2ccc([N+](=O)[O-])o2)cc1C | 111 |
| O=C(N/N=C/c1ccc(-c2ccc(Br)cc2)o1)c1ccc2c(c1)OCO2 | 95.9 |
| Cc1n[nH]c(C)c1N1C(=O)c2cccc3cc(Br)cc(c23)C1=O | 99.1 |
| CC(C)(C)NC(=O)c1ccccc1-c1nc(-c2ccccc2Cl)no1 | 99.1 |
| CCn1c(=O)c(C(=O)NCCc2ccccc2)c(O)c2ccccc21 | 96 |
| O=C(O)Cn1cc(/C=C/[N+](=O)[O-])c2ccccc21 | 101 |
| O=[N+]([O-])c1cc(C(F)(F)F)ccc1Sc1ccc2ccccc2n1 | 109 |
| Cc1ccc(NC(=S)c2nc3ccccc3[nH]2)cc1 | 120 |
| CCOc1ccc(C(C)=O)cc1N1C(=O)C2C3C=CC(O3)C2C1=O (stereo not given) | 132 |
| O=C(CSc1nnc(-c2ccccn2)n1Cc1ccccc1)N1CCOCC1 | 107 |
| Cc1cc(N2CCOCC2)n2nc(C)c(-c3ccccc3)c2n1 | 95.9 |
| CCN(CC)CCN(C(=O)c1ccc2c(c1)CCCC2)c1nc2cc(OC)c(OC)cc2s1 | 99.3 |
| COc1ccc(-c2ccc(CCC(=O)O)o2)cc1 | 122 |
| COc1ccc(N2C(=O)C(Cl)=C(Nc3c(C)n(C)n(-c4ccccc4)c3=O)C2=O)cc1 | 101 |
| Cn1ncc(N2CCN(S(=O)(=O)c3ccc(Br)cc3)CC2)c(Cl)c1=O | 96 |
| O=C(CCc1ccccc1)NNC(=S)NC(=O)c1ccccc1 | 180 |
| Cc1ccc(C(=O)OCC(=O)Nc2ccccc2Sc2ccccc2)cc1C | 99.7 |

Same assay, conditions: S. cerevisiae LAP4-GFP strain, 3 h, measured here: mother cell gate response, at 10 µM, stronger effect = higher value, 100 means same as DMSO control

| Structure (SMILES) | GFP response relative to DMSO [%] |
| --- | --- |
| CCOC(=O)c1ccc(NC(=O)CCc2nc(-c3ccc(C)cc3)no2)cc1 | 98.4 |
| Cc1cccc(N2C(=O)C(Cl)=C(Nc3c(C)n(C)n(-c4ccccc4)c3=O)C2=O)c1C | 104 |
| Cc1noc2ncnc(Sc3ccc(Cl)cc3)c12 | 141 |
| CCN(CC)c1ccc(/C=C/c2cccc[n+]2C)c(OC)c1 | 116 |
| CC1=NOC(=O)/C1=C\c1ccc(-c2cc(Cl)ccc2Cl)o1 | 186 |
| CCCN(c1ccccc1F)S(=O)(=O)c1cc(-c2cc(C)no2)ccc1OC | 98.3 |
| COc1ccccc1-c1noc(CCC(=O)Nc2cccc(C)c2)n1 | 96.5 |
| O=C(c1ccc([N+](=O)[O-])o1)N1CCN(c2nc3ccc(F)cc3s2)CC1 | 115 |
| COc1ccc(Br)cc1/C=C/C(=O)c1ccc(NC(C)=O)cc1 | 92.3 |
| CCOc1ccc(/C=C/C(=O)c2c(O)cc(C)oc2=O)cc1 | 126 |
| CN1CCN(C(c2ccc(C(F)(F)F)cc2)c2ccc3cccnc3c2O)CC1 (stereo not given) | 218 |
| O=C(NNC(=S)NC(=O)C12CC3CC(CC(C3)C1)C2)c1ccncc1 | 136 |
| Cc1ccccc1NC(=O)c1ccccc1 | 94 |
| Cc1cc(C(=O)Nc2nc(-c3ccccn3)cs2)ccc1[N+](=O)[O-] | 155 |
| N/C(=N\OC(=O)c1cccc(Br)c1)c1ccccc1 | 143 |
| O=C(Nc1nccs1)C(c1ccccc1)N1CCCCC1 (stereo not given) | 93.1 |
| C=CCNC(=S)N/N=C(\C)c1cccc(OC)c1 | 97.5 |
| O=[N+]([O-])c1cc(CN2CCN(c3cccc(C(F)(F)F)c3)CC2)c2cccnc2c1O | 216 |
| COc1ccccc1/C=C/C=N/NC(=O)c1cccs1 | 102 |
| O=C(Oc1ccnc2cc(Cl)ccc12)N1CCCCCC1 | 117 |

| Structure (SMILES) | GFP response relative to DMSO [%] |
| --- | --- |
| O=C(c1ccc([N+](=O)[O-])o1)N1CCN(c2nc3c(F)cc(F)cc3s2)CC1 | 232 |
| Cc1nn(Cc2ccccc2Cl)c(C)c1C(=O)NCc1ccco1 | 98.4 |
| N#C/C(=C\c1ccccn1)c1nc2ccccc2s1 | 589 |
| Cc1ccc(NC(=O)c2ccc([N+](=O)[O-])o2)cc1C | 127 |
| O=C(N/N=C/c1ccc(-c2ccc(Br)cc2)o1)c1ccc2c(c1)OCO2 | 98.4 |
| Cc1n[nH]c(C)c1N1C(=O)c2cccc3cc(Br)cc(c23)C1=O | 99.4 |
| CC(C)(C)NC(=O)c1ccccc1-c1nc(-c2ccccc2Cl)no1 | 99.4 |
| CCn1c(=O)c(C(=O)NCCc2ccccc2)c(O)c2ccccc21 | 97.4 |
| O=C(O)Cn1cc(/C=C/[N+](=O)[O-])c2ccccc21 | 100 |
| O=[N+]([O-])c1cc(C(F)(F)F)ccc1Sc1ccc2ccccc2n1 | 115 |
| Cc1ccc(NC(=S)c2nc3ccccc3[nH]2)cc1 | 128 |
| CCOc1ccc(C(C)=O)cc1N1C(=O)C2C3C=CC(O3)C2C1=O (stereo not given) | 136 |
| O=C(CSc1nnc(-c2ccccn2)n1Cc1ccccc1)N1CCOCC1 | 105 |
| Cc1cc(N2CCOCC2)n2nc(C)c(-c3ccccc3)c2n1 | 97.3 |
| CCN(CC)CCN(C(=O)c1ccc2c(c1)CCCC2)c1nc2cc(OC)c(OC)cc2s1 | 95.6 |
| COc1ccc(-c2ccc(CCC(=O)O)o2)cc1 | 126 |
| COc1ccc(N2C(=O)C(Cl)=C(Nc3c(C)n(C)n(-c4ccccc4)c3=O)C2=O)cc1 | 101 |
| Cn1ncc(N2CCN(S(=O)(=O)c3ccc(Br)cc3)CC2)c(Cl)c1=O | 95.1 |
| O=C(CCc1ccccc1)NNC(=S)NC(=O)c1ccccc1 | 185 |
| Cc1ccc(C(=O)OCC(=O)Nc2ccccc2Sc2ccccc2)cc1C | 97.2 |
